Experimental data from ChEMBL document CHEMBL3085643, “Synthesis and evaluation in monkey of [(18)F]4-fluoro-N-methyl-N-(4-(6-(methylamino)pyrimidin-4-yl)thiazol-2-yl)benzamide ([(18)F]FIMX): a promising radioligand for PET imaging of brain metabotropic glutamate receptor 1 (mGluR1)” (J Med Chem, 2013).

System: Brain
Experiment: Biodistribution in iv dosed rhesus monkey brain measured at 90 mins by PET analysis relative to control
Format: ADME, organism-based, Macaca mulatta
Conditions: in vivo, 1.5 h
Summary of the method: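 Baseline scans in rhesus monkey given the [18F] radioligand i.v. (4.6–6.58 mCi; specific activity 1.67–4.18 Ci/μmol at injection). Ketamine 10 mg/kg i.m. induction, then 1.6% isoflurane/98.4% O2, with the head in a stereotaxic frame. microPET Focus 220 scanning for 120 min in 33 frames (30 s–5 min). Regional uptake, including isocontour-delineated cerebellar grey matter, expressed as SUV.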

Drug uptake: 17%
SMILES: CC(C)Nc1cc(-c2csc(N(C)C(=O)c3ccc([18F])cc3)n2)ncn1
